From BindingDB's records for doi:10.1021/acs.jnatprod.6b00141 (University of Eastern Piedmont, 2016) come the findings set out here.

The structures appear in SMILES notation. pIC50: −log10 of the molar value.

Sequence of Signal transducer and activator of transcription 3 (P40763 whole entry): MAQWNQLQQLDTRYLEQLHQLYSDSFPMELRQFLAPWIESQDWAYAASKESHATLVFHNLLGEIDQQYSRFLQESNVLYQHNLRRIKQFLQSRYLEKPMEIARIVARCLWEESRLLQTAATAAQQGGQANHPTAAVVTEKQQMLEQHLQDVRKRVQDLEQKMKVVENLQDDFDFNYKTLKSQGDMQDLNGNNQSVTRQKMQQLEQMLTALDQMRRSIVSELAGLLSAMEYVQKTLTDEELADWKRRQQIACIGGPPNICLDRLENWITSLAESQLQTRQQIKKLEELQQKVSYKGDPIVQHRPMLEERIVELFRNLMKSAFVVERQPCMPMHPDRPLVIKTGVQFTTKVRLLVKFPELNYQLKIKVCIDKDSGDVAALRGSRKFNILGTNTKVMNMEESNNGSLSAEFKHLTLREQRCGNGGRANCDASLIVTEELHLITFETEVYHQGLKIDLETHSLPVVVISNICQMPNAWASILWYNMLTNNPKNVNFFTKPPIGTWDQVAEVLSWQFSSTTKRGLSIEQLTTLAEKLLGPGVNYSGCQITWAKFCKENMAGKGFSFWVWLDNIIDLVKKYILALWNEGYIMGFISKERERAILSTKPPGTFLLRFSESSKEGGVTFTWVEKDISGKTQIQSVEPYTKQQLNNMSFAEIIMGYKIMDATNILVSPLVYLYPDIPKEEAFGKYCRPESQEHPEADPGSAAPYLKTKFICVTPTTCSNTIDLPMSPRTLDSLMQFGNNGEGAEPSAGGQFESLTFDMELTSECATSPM

The target of the first test is Transcription factor p65 (Human, UniProt Q04206). In words: Inhibition of NFkappaB p65 activation (unknown origin) expressed in human HeLa cells assessed as inhibition of TNFalpha-induced NFkappaB p65 nuclear accumulation pretreated with cells followed by TNFalpha addition by DAPI staining based microscopic analysis.
Sequence of Transcription factor p65 (Q04206 whole entry): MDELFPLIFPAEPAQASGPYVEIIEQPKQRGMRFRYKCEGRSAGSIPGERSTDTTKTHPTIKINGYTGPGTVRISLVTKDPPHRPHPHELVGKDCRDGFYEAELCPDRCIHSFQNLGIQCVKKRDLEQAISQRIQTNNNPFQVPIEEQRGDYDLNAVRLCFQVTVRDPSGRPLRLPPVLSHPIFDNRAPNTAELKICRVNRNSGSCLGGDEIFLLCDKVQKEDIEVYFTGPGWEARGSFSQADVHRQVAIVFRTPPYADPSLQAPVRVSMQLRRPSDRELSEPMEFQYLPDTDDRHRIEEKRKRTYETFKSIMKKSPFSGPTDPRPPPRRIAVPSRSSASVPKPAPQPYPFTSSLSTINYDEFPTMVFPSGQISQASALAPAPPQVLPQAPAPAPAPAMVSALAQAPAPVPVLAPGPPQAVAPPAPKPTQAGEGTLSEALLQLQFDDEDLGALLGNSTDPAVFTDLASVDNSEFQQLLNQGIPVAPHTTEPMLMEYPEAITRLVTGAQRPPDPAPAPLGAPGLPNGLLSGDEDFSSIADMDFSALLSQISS
For the molecule `CC(=O)O[C@H]1CC/C(C)=C/CC/C(C)=C/C[C@]2(C(C)C)CC[C@@]1(C)O2`, the pIC50 was below 4.00.

For a further test, the target named is Signal transducer and activator of transcription 3 (Homo sapiens, UniProt P40763). In words: Inhibition of IFNgamma-induced STAT3 activation in human HeLa cells expressing STAT3 (unknown origin) preincubated for 15 mins followed by IFN-gamma addition measured after 6 hrs by luciferase reporter gene assay. Put shortly:
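HeLa-STAT3-Luc reporter cells in DMEM with 10% heat-inactivated FBS. Compounds added 15 min before IFNγ (20 IU). Stimulated 6 h. Cells washed in PBS and lysed 15 min at room temperature in Tris-phosphate pH 7.8 lysis buffer. Luciferase read in centrifuged lysate supernatant. IC50 calculated.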
`CC(=O)O[C@H]1CC/C(C)=C/CC/C(C)=C/C[C@]2(C(C)C)CC[C@@]1(C)O2` gave a pIC50 below 4.30.
On the same count and under the same terms, the figure for `C/C1=C\CC/C(C)=C/C[C@](O)(C(C)C)CC/C(C)=C/CC1` is below 4.30; for `CC1=C2CC/C(C)=C/CC[C@]3(C)O[C@@H]3CC/C(C)=C/[C@@H]2OC1=O` it is below 4.30.
Same read-out and setting: the figure for `C/C1=C\C[C@]2(C(C)C)CC[C@@](C)(O2)[C@H](O)CC/C(C)=C/CC1` is below 4.30.
Same read-out and setting: the figure for `C/C1=C\CC[C@]2(C)O[C@@H]2C[C@]2(C(C)C)CC[C@@](C)(O2)[C@@H](O)CC1` is below 4.30.
In the case of `CC(=O)O[C@H]1CC/C(C)=C/CC[C@]2(C)O[C@@H]2C[C@]2(C(C)C)CC[C@@]1(C)O2`, the pIC50 was below 4.30.
Same read-out and setting: the figure for `CC(=O)O[C@H]1CC[C@@]2(C)O[C@H]2CC/C(C)=C/C[C@]2(C(C)C)CC[C@@]1(C)O2` is below 4.30.
The same measure, in the same setting: under `C/C1=C\C[C@]2(C(C)C)CC[C@@](C)(O2)[C@@H](OC(=O)Cc2ccccc2)CC/C(C)=C/CC1` stands below 4.30; under `C/C1=C\C[C@]2(C(C)C)CC[C@@](C)(O2)[C@@H](O)CC/C(C)=C/CC1` [Incensole], 4.80.

What is called pIC50 is the IC50 on a negative log10 scale, so that one unit is a factor of ten.
